Reference: ChEMBL document CHEMBL4033667, “Design, synthesis, and identification of a novel napthalamide-isoselenocyanate compound NISC-6 as a dual Topoisomerase-IIα and Akt pathway inhibitor, and evaluation of its anti-melanoma activity” (Eur J Med Chem, 2017)
Active and inactive are the calls of the source. The rule behind the calls is not given here.

How the values were obtained:
[1] = system: UACC-903; assay: Antiproliferative activity against human UACC-903 cells harboring BRAF V600E mutant after 24 hrs by MTT assay; type: functional, cell-based; details: UACC-903, 24 h
Procedure, shortened: (§1)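 MTT viability in melanoma lines grown in DMEM with 10% FBS and pen/strep at 37 °C, 5% CO2. 3000 cells/well, settled overnight, then exposed to compound (0 to 50 µM) in triplicate for 24, 48 or 72 h. MTT (5.0 mg/mL solution) added 3 h before termination. IC50 from non-linear regression (variable slope), mean ± SD.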

[2] = system: UACC-903; assay: Antiproliferative activity against human UACC-903 cells harboring BRAF V600E mutant after 48 hrs by MTT assay; type: functional, cell-based; details: UACC-903, 48 h; procedure, shortened: as §1
[3] = system: UACC-903; assay: Antiproliferative activity against human UACC-903 cells harboring BRAF V600E mutant after 72 hrs by MTT assay; type: functional, cell-based; details: UACC-903, 72 h; procedure, shortened: as §1
[4] = Antiproliferative activity against human 1205 Lu cells harboring BRAF V600E mutant after 24 hrs by MTT assay; type: functional, cell-based; procedure, shortened: as §1
[5] = Antiproliferative activity against human 1205 Lu cells harboring BRAF V600E mutant after 48 hrs by MTT assay; type: functional, cell-based; procedure, shortened: as §1
[6] = Antiproliferative activity against human 1205 Lu cells harboring BRAF V600E mutant after 72 hrs by MTT assay; type: functional, cell-based; procedure, shortened: as §1
[7] = Antiproliferative activity against human A375M cells harboring BRAF V600E mutant after 24 hrs by MTT assay; type: functional, cell-based; procedure, shortened: as §1
[8] = Antiproliferative activity against human A375M cells harboring BRAF V600E mutant after 48 hrs by MTT assay; type: functional, cell-based; procedure, shortened: as §1
[9] = Antiproliferative activity against human A375M cells harboring BRAF V600E mutant after 72 hrs by MTT assay; type: functional, cell-based; procedure, shortened: as §1
[10] = system: CHL-1; assay: Antiproliferative activity against human CHL-1 cells harboring wild type BRAF after 24 hrs by MTT assay; type: functional, cell-based; details: CHL-1, 24 h; procedure, shortened: as §1
[11] = system: CHL-1; assay: Antiproliferative activity against human CHL-1 cells harboring wild type BRAF after 48 hrs by MTT assay; type: functional, cell-based; details: CHL-1, 48 h; procedure, shortened: as §1
[12] = system: CHL-1; assay: Antiproliferative activity against human CHL-1 cells harboring wild type BRAF after 72 hrs by MTT assay; type: functional, cell-based; details: CHL-1, 72 h; procedure, shortened: as §1
[13] = system: NHDF; assay: Cytotoxicity against human NHDF cells assessed as reduction in cell viability at 2.5 uM after 48 hrs by MTT assay; type: cell-based
Procedure, shortened: (§2)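 nHDF normal fibroblasts grown in serum-free fibroblast basal medium with growth kit and pen/strep/amphotericin B. Treated 48 h at set concentrations, with viability read by MTT assay.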

[14] = system: NHDF; assay: Cytotoxicity against human NHDF cells assessed as reduction in cell viability at 5 uM after 48 hrs by MTT assay; type: cell-based; procedure, shortened: as §2
[15] = target: DNA topoisomerase 2-alpha (Homo sapiens) (UniProt P11388); assay: Inhibition of human DNA topoisomerase 2alpha assessed as decrease in relaxation of supercoiled pBR322 DNA at 0.5 to 5 uM after 1 hr by ethidium bromide staining-based agarose gel electrophoresis
Chain of DNA topoisomerase 2-alpha (Homo sapiens) (P11388 whole entry): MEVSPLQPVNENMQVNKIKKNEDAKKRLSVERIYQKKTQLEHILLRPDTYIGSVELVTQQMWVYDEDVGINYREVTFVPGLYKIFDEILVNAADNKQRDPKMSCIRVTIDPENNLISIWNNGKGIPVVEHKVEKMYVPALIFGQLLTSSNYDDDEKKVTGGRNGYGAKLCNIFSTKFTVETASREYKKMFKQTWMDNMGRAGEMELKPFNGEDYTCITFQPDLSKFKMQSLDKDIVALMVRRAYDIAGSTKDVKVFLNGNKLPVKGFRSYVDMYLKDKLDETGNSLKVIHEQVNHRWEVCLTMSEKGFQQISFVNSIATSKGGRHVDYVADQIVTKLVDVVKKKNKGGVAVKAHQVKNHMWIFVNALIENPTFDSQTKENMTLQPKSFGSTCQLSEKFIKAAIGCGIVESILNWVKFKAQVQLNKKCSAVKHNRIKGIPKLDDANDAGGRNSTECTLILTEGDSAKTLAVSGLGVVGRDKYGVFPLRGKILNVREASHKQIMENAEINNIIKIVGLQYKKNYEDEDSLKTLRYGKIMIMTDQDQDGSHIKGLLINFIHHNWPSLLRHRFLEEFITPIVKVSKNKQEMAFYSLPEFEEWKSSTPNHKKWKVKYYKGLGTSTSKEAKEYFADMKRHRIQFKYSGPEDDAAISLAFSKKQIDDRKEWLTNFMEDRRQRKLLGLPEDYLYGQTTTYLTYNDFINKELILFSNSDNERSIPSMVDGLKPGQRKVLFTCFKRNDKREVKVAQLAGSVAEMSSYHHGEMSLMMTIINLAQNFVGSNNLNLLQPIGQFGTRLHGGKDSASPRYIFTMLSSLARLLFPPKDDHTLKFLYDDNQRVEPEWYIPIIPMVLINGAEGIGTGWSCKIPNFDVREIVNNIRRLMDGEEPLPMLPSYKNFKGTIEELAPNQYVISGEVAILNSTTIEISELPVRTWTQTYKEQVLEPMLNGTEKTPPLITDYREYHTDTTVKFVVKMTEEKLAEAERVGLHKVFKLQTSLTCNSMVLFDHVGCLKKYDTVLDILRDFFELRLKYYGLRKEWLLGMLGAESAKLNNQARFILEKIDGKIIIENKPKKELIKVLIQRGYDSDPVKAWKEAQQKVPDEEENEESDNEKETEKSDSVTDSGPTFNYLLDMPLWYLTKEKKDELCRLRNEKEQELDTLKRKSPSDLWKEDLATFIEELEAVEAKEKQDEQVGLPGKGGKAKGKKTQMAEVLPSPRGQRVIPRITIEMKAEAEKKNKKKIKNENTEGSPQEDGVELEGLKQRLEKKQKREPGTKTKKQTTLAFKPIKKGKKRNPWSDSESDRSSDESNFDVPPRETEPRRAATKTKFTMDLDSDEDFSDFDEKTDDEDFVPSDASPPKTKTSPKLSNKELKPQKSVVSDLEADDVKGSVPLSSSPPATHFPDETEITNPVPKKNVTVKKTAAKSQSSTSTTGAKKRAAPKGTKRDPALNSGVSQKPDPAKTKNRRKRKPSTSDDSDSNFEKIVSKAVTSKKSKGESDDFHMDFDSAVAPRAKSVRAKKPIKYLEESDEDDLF
Procedure, shortened: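 Kit-based relaxation assay: supercoiled plasmid DNA with 4 units of human Topo-IIα in assay buffer plus test agent or DMSO at 37 °C (1 h in legend, 30 min in methods). Stopped with 10% SDS, then proteinase K 15 min at 37 °C. Run on 1% agarose 1-2 h, ethidium bromide 2 h, destain 15 min in TAE, UV imaging.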

[16] = species on record: Homo sapiens; assay: Inhibition of DNA topoisomerase 2 in human UACC-903 cells assessed as increase in H2AX phosphorylation at 5 uM after 6 hrs by DAPI staining-based immunocytochemistry analysis; type: cell-based
Procedure, shortened: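 UACC903 cells (1.6 × 10^5) on coverslips overnight, then 5 µM or DMSO for 6 h. Fixed in 4% formaldehyde and blocked 1 h (0.3% Triton X-100, 5% donkey serum). Anti-p-H2A.X 1:500 overnight at 4 °C, then Alexa Fluor 488 secondary 1:500 with phalloidin for 1 h. DAPI mounting, imaged at 60X.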

[17] = target: RAC-alpha serine/threonine-protein kinase (Homo sapiens) (UniProt P31749); assay: Inhibition of Akt-phosphorylation in human UACC-903 cells after 24 hrs by Western blot analysis; type: cell-based
Chain of RAC-alpha serine/threonine-protein kinase (Homo sapiens) (P31749 whole entry): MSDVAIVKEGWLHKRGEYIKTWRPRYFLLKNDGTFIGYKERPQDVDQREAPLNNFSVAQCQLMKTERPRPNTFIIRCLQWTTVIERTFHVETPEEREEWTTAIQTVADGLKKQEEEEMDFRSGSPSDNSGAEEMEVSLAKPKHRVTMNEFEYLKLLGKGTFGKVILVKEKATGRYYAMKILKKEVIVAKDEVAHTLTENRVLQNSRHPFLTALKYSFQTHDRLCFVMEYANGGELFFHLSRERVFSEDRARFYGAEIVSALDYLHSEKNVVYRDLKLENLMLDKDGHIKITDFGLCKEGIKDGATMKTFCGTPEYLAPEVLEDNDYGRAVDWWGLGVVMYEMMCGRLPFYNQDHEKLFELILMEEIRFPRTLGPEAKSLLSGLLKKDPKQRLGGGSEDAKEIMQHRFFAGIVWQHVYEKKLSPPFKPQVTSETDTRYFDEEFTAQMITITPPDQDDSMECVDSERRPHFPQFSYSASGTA
Procedure, shortened: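 UACC903 cells treated with increasing doses for 24 h, then lysed in RIPA with protease and phosphatase inhibitors and spun 15,000 rpm for 10 min. Lysates resolved on 4-12% gel, moved to PVDF and probed for phospho-Akt and pan-Akt. β-actin served as loading control; detection by ECL.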

[18] = target: Mitogen-activated protein kinase; ERK1/ERK2 (Homo sapiens) (UniProt P27361+P28482); assay: Inhibition of Erk1/2 phosphorylation in human UACC-903 cells at 2.5 to 5 uM after 24 hrs by Western blot analysis; type: cell-based
Chain of Mitogen-activated protein kinase; ERK1/ERK2 (Homo sapiens) (P27361 whole entry, looked up): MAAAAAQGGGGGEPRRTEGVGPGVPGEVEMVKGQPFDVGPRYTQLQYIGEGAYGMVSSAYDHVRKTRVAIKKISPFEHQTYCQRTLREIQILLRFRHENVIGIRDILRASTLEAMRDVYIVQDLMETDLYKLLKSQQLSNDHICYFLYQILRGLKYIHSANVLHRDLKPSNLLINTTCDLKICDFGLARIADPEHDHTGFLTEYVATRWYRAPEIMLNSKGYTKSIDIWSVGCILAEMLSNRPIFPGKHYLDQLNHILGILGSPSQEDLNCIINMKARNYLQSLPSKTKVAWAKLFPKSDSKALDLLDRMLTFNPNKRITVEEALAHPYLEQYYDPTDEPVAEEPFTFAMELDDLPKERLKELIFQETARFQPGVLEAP
Chain of Mitogen-activated protein kinase; ERK1/ERK2 (Homo sapiens) (P28482 whole entry, looked up): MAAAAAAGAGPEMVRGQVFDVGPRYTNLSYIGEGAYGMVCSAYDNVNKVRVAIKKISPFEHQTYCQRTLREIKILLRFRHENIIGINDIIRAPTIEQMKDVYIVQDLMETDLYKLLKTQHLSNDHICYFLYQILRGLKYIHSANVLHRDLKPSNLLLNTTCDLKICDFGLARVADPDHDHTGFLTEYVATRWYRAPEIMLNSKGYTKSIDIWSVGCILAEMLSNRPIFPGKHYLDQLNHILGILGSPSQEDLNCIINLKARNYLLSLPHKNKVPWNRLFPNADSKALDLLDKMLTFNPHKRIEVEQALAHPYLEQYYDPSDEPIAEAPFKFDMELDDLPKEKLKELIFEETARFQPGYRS

[19] = system: UACC-903; assay: Induction of apoptosis in human UACC-903 cells assessed as viable cells at 5 uM after 24 hrs by Annexin-V/7-AAD staining-based fluorescence assay (reference value: 83.90%); type: functional; details: UACC-903, 24 h, read-out: Activity
[20] = system: UACC-903; assay: Induction of apoptosis in human UACC-903 cells assessed as early apoptotic cells at 5 uM after 24 hrs by Annexin-V/7-AAD staining-based fluorescence assay (reference value: 13.15%); type: functional
[21] = system: UACC-903; assay: Induction of apoptosis in human UACC-903 cells assessed as late apoptotic cells at 5 uM after 24 hrs by Annexin-V/7-AAD staining-based fluorescence assay (reference value: 2.78%); type: functional
[22] = system: UACC-903; assay: Induction of apoptosis in human UACC-903 cells assessed as necrotic cells at 5 uM after 24 hrs by Annexin-V/7-AAD staining-based fluorescence assay (reference value: 0.17%); type: functional
[23] = system: UACC-903; assay: Induction of apoptosis in human UACC-903 cells assessed as viable cells at 10 uM after 24 hrs by Annexin-V/7-AAD staining-based fluorescence assay (reference value: 83.90%); type: functional; details: UACC-903, 24 h, read-out: Activity
[24] = system: UACC-903; assay: Induction of apoptosis in human UACC-903 cells assessed as early apoptotic cells at 10 uM after 24 hrs by Annexin-V/7-AAD staining-based fluorescence assay (reference value: 13.15%); type: functional
[25] = system: UACC-903; assay: Induction of apoptosis in human UACC-903 cells assessed as late apoptotic cells at 10 uM after 24 hrs by Annexin-V/7-AAD staining-based fluorescence assay (reference value: 2.78%); type: functional
[26] = system: UACC-903; assay: Induction of apoptosis in human UACC-903 cells assessed as necrotic cells at 10 uM after 24 hrs by Annexin-V/7-AAD staining-based fluorescence assay (reference value: 0.17%); type: functional
[27] = system: UACC-903; assay: Induction of apoptosis in human UACC-903 cells assessed as increase in caspase 3/7 activity by measuring viable cells at 5 uM after 24 hrs by 7-AAD staining-based fluorescence assay (reference value: 77.50%); type: functional
Procedure, shortened: (§3)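 Muse caspase-3/7 kit on UACC903 cells after 24 h at given doses or DMSO. Cell-permeant NucView DEVD-linked DNA dye fluoresces after cleavage by active caspase 3/7. 7-AAD marks cells with compromised membranes. Gates: live, early apoptotic (caspase+/7-AAD−), late apoptotic (both +), necrotic (7-AAD+ only).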

[28] = system: UACC-903; assay: Induction of apoptosis in human UACC-903 cells assessed as increase in caspase 3/7 activity by measuring early apoptotic cells at 5 uM after 24 hrs by 7-AAD staining-based fluorescence assay (reference value: 16.08%); type: functional; procedure, shortened: as §3
[29] = system: UACC-903; assay: Induction of apoptosis in human UACC-903 cells assessed as increase in caspase 3/7 activity by measuring late apoptotic cells at 5 uM after 24 hrs by 7-AAD staining-based fluorescence assay (reference value: 6.08%); type: functional; procedure, shortened: as §3
[30] = system: UACC-903; assay: Induction of apoptosis in human UACC-903 cells assessed as increase in caspase 3/7 activity by measuring necrotic cells at 5 uM after 24 hrs by 7-AAD staining-based fluorescence assay (reference value: 0.34%); type: functional; procedure, shortened: as §3
[31] = system: UACC-903; assay: Induction of apoptosis in human UACC-903 cells assessed as increase in caspase 3/7 activity by measuring viable cells at 10 uM after 24 hrs by 7-AAD staining-based fluorescence assay (reference value: 77.50%); type: functional; procedure, shortened: as §3
[32] = system: UACC-903; assay: Induction of apoptosis in human UACC-903 cells assessed as increase in caspase 3/7 activity by measuring early apoptotic cells at 10 uM after 24 hrs by 7-AAD staining-based fluorescence assay (reference value: 16.08%); type: functional; procedure, shortened: as §3
[33] = system: UACC-903; assay: Induction of apoptosis in human UACC-903 cells assessed as increase in caspase 3/7 activity by measuring late apoptotic cells at 10 uM after 24 hrs by 7-AAD staining-based fluorescence assay (reference value: 6.08%); type: functional; procedure, shortened: as §3
[34] = system: UACC-903; assay: Induction of apoptosis in human UACC-903 cells assessed as increase in caspase 3/7 activity by measuring necrotic cells at 10 uM after 24 hrs by 7-AAD staining-based fluorescence assay (reference value: 0.34%); type: functional; procedure, shortened: as §3
[35] = system: Mus musculus; assay: Toxicity in Harlan Sprague Dawley mouse xenografted with human UACC-903 cells assessed as body weight loss at 0.6 umole, ip administered 3 times a week measured during compound dosing relative to control; type: organism-based; details: in vivo
Procedure, shortened: (§4)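 5×10^6 UACC 903 cells in 0.2 mL DMEM/10% FBS injected s.c. into both flanks of 4-6 week female athymic nude mice. From day 6, randomised groups (5 mice, 2 tumours each) received i.p. DMSO or 0.6 µmole in DMSO (100 µL) three times weekly. Caliper tumour volume and body weight taken thrice weekly to day 40; mean ± SEM.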

[36] = system: UACC-903; assay: Antitumor activity against human UACC-903 cells xenografted in Harlan Sprague Dawley mouse assessed as reduction in tumor burden at 0.6 umole, ip administered 3 times a week measured on day 40 relative to vehicle-treated control; type: functional; design: scale not given: the % may be the effect or the level left; procedure, shortened: as §4
[37] = system: CHL-1; assay: Potency index, ratio of PLX-4032 IC50 to test compound IC50 for human CHL-1 cells harboring wild type BRAF after 72 hrs; type: functional

O=C1c2cccc3cccc(c23)C(=O)N1CCCCN=C=[Se]
IC50 [1]: 13.1 µM | IC50 [2]: 9.2 µM | IC50 [3]: 12 µM | IC50 [4]: 13.1 µM | IC50 [5]: 15.9 µM | IC50 [6]: 15.4 µM | IC50 [7]: 19.4 µM | IC50 [8]: 21 µM | IC50 [9]: 28.4 µM | IC50 [10]: 9.7 µM | IC50 [11]: 8 µM | IC50 [12]: 8.9 µM

O=C1c2cccc3cccc(c23)C(=O)N1CCCCCCN=C=[Se]
IC50 [1]: 13.4 µM | IC50 [2]: 2.5 µM | IC50 [3]: 1.7 µM | IC50 [4]: 13.4 µM | IC50 [5]: 10.6 µM | IC50 [6]: 13.4 µM | IC50 [7]: 11.8 µM | IC50 [8]: 2.7 µM | IC50 [9]: 4.4 µM | IC50 [10]: 13.7 µM | IC50 [11]: 1.5 µM | IC50 [12]: 0.8 µM | Activity [13]: > 70% | Activity [14]: > 70% | inhibition [15]: Active | inhibition [16]: Active | inhibition [17]: Dose-dependent effect | inhibition [18]: inactive | viability at 5 µM [19]: 83.2% | Activity [20]: 11.47% | Activity [21]: 4.52% | Activity [22]: 0.84% | viability at 10 µM [23]: 49.1% | Activity [24]: 35% | Activity [25]: 15.52% | Activity [26]: 0.35% | Activity [27]: 69.34% | Activity [28]: 20.72% | Activity [29]: 9.86% | Activity [30]: 0.08% | Activity [31]: 54.44% | Activity [32]: 3% | Activity [33]: 41.76% | Activity [34]: 0.8% | Activity [35]: Non-Toxic | Activity [36]: 69% | Ratio IC50 [37]: 15

O=C1c2cccc3cc([N+](=O)[O-])cc(c23)C(=O)N1CCN=C=[Se]
IC50 [1]: 21.6 µM | IC50 [2]: 14.4 µM | IC50 [3]: 15.9 µM | IC50 [4]: 21.6 µM | IC50 [5]: 19.9 µM | IC50 [6]: 20.3 µM | IC50 [7]: 24.8 µM | IC50 [8]: 21 µM | IC50 [9]: 24 µM | IC50 [10]: 15.3 µM | IC50 [11]: 12.6 µM | IC50 [12]: 11 µM

N=C(N)[Se]CCN1C(=O)c2cccc3cccc(c23)C1=O
IC50 [1]: 46.8 µM | IC50 [2]: 12.8 µM | IC50 [3]: 12.1 µM | IC50 [4]: 46.8 µM | IC50 [5]: 11.5 µM | IC50 [6]: 8.2 µM | IC50 [7]: > 50 µM | IC50 [8]: 17.9 µM | IC50 [9]: 28.7 µM | IC50 [10]: 17.9 µM | IC50 [11]: 5.2 µM | IC50 [12]: 5.1 µM
